Experimental data from publication PMC5774489 (OncoTargets and therapy, 2018).
Read-outs that look alike come from different tables or passages of the source.

Legend:
Type in all cases: cell-based
[1] = test system: HCT-116 human colon cancer cells; assay: MTT antiproliferative activity, HCT-116; conditions: read-out: IC50, HCT-116
Method in brief: (§1)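 Cells were pre-incubated for 24 h at 37°C in 5% CO2. Medium was replaced with test compound at 10−4, 10−5, 10−6, 10−7 and 10−8 M for 72 h at 37°C. After a PBS wash, MTT was added for at least 4 h at 37°C and OD was read at 570 nm. IC50 (50% cell killing) came from percent viability versus log concentration; mean ± SEM, n=3.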

[2] = test system: A549 human adenocarcinomic alveolar basal epithelial cells; assay: MTT antiproliferative activity, A549; conditions: read-out: IC50, A549
Method in brief: as §1

[3] = test system: human normal liver cells (L02); assay: MTT antiproliferative activity, L02; conditions: read-out: IC50, L02, 72 h
Method in brief: as §1

[4] = test system: MCF-7 human breast cancer cells; assay: MTT antiproliferative activity, MCF-7; conditions: read-out: IC50, MCF-7
Method in brief: as §1

[5] = test system: HepG2 human hepatocarcinoma; assay: MTT antiproliferative activity, HepG2; conditions: read-out: IC50, HepG2
Method in brief: as §1

[6] = test system: B16F10 mouse melanoma cells; assay: MTT antiproliferative activity, B16F10; conditions: read-out: IC50, B16F10
Method in brief: as §1

[7] = test system: Helf human embryonic lung fibroblast; assay: MTT antiproliferative activity, Helf; conditions: read-out: IC50, Helf, 72 h
Method in brief: as §1

[8] = test system: selected malignant cell lines (B16F10, MCF-7, HCT-116, A549, HepG2); assay: MTT antiproliferative activity, selected malignant cell lines as a panel; conditions: 72 h, read-out: IC50 values, range over the selected malignant cell lines
Method in brief: as §1

[9] = MTT, mean ± SEM, n=3, normal cells

Row | IC50 ([1]; Homo sapiens, HCT-116, 72 h) [µM] | IC50 ([4]; Homo sapiens, MCF7, 72 h) [µM] | IC50 ([5]; Homo sapiens, HepG2, 72 h) [µM] | IC50 ([6]; Mus musculus, B16-F10, 72 h) [µM] | IC50 [8] [µM] | Structure (SMILES) | IC50 ([1]; MTT, 72 h, mean ± SEM, n=3) [µM] | IC50 ([2]; MTT, 72 h, mean ± SEM, n=3) [µM] | IC50 [3, 9] [µM] | IC50 ([4]; MTT, 72 h, mean ± SEM, n=3) [µM] | IC50 ([5]; MTT, 72 h, mean ± SEM, n=3) [µM] | IC50 ([6]; MTT, 72 h, concentration that caused 50% cell killing, mean ± SEM, n=3) [µM] | IC50 [7, 9] [µM] | IC50 ([2]; Homo sapiens, A549, 72 h) [µM] | IC50 ([3]; Homo sapiens) [µM] | IC50 ([7]; Homo sapiens, HELF) [µM]
1 |  |  |  |  |  | N.N.[Cl][Pt][Cl] [Cisplatin] | 9.45 ± 1.04 | 12.7 ± 1.85 | 9.17 ± 0.83 | 7.83 ± 0.52 | 4.77 ± 0.62 | 11.7 ± 0.95 | 21.8 ± 3.03 |  |  | 
2 | 27.3 ± 3.28 | 17.5 ± 1.72 | 30.4 ± 5.14 | 27 ± 2.5 | 17.5 to 38.3 | C=C(C)[C@@H]1CC[C@]2(C(=O)O)CC[C@]3(C)[C@H](CC[C@@H]4[C@@]5(C)CC[C@H](O)C(C)(C)[C@@H]5CC[C@]43C)[C@@H]12 [BA, Betulinic acid] |  |  |  |  |  |  |  | 38.3 ± 5.9 | 96.3 ± 7.99 | 62 ± 8.61
